MC4R barr agon = MC4R agonists recruiting beta-arrestin, primary screen, cell-based, luminescence, agonist arm of biased-ligand search; Melanocortin receptor 4 (Homo sapiens), P32245; U2OS MC4R beta-arrestin complementation; percent of melanotan II response, DMSO zero; activation, % at 8.9 µM; 360,000 compounds, 0.98% hits;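 active = activation above a per-plate cutoff, the mean activation of sample wells on that plate plus 3 SD, cut at about 8% in these data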
B2AR ag = beta2AR agonists driving receptor internalization, primary screen, cell-based, FAP fluorogen, flow cytometry; AID 504454, 2011; 340,000 compounds, 0.43% hits; Am2.2-beta2AR cells; response, % (concentration not given with the values); Beta-2 adrenergic receptor (Homo sapiens), P07550;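 active = response above a set limit, near 3 SD of response in nonfluorescent compounds, cut at about 42% in these data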
Target sequence (P07550 whole entry, looked up): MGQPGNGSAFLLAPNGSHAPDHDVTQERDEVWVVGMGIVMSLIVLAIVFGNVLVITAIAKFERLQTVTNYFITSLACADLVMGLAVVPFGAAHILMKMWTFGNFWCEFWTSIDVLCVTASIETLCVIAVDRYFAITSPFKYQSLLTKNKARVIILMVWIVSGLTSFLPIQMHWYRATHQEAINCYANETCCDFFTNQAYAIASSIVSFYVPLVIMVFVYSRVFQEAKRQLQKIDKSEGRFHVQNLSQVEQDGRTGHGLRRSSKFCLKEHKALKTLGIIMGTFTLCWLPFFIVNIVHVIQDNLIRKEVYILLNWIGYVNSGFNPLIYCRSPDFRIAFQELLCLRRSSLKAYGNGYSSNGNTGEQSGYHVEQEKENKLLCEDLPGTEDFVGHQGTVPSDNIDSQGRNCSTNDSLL
ABHD5 PLIN5 PPI = ABHD5-PLIN5 interaction inhibitors, primary screen, cell lysate, split luciferase complementation, luminescence; Perilipin-5 (Homo sapiens) + 1-acylglycerol-3-phosphate O-acyltransferase ABHD5 (Homo …; Split G. princeps luciferase complementation, 4 h; inhibition, % at 4 µM; 360,000 compounds, 0.78% hits; AID 602281, 2012;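 active = inhibition above the mean inhibition across every tested compound plus 3 SD, cut at about 22% in these data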
MC4R antag cAMP = MC4R antagonists of cAMP signaling, primary screen, cell-based, TR-FRET, antagonist arm of biased-ligand search. Melanocortin receptor 4 (Homo sapiens), P32245. MC4R-expressing cells, MTII-stimulated cAMP, LANCE TR-FRET. inhibition, % at 6.5 µM. 360,000 compounds, 0.48% hits;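 active = inhibition above its plate's cutoff, the mean of tested wells on that plate plus 3 SD, cut at about 29% in these data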
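Assay system: U2OS-MC4R stable cell line; Also added: Melanotan II; Technique: Eu-cAMP/anti-cAMP TR-FRET, emission 671 nm; Times: 30-min compound, 1-h challenge, 1-h detection, room temperature.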
PfGluPho inh = PfG6PD enzyme inhibitors, primary screen, biochemical, fluorescence intensity, uHTS | PfGluPho enzyme, NADPH resazurin-diaphorase fluorescence | AID 504690, 2011 | 350,000 compounds, 0.78% hits | glucose-6-phosphate dehydrogenase-6-phosphogluconolactonase (Plasmodium falciparum 3D7) | inhibition, % at 20 µM;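 active = inhibition reaching at least a set limit at 20 µM in the primary screen, cut at about 59% in these data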
MC4R barr ag = MC4R beta-arrestin agonists, retest, confirmation, cell-based, luminescence, U2OS. U2OS MC4R beta-arrestin recruitment; scaled DMSO 0%, Melanotan II 100%. shares compounds with MC4R barr agon. 2,400 compounds, 31% hits. AID 602192, 2012. activation, % at 8.9 µM;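 active = mean activation across replicates above the hit cutoff set in the earlier primary screen, cut at about 8% in these data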
MOR DOR agonist = agonists of MOR-DOR heterodimerization, counter-screen for MC4R biased agonist project, cell-based, luminescence. activation, % at 9.2 µM. U2OS PathHunter beta-arrestin, beta-gal luminescence; percent of deltorphin B response, DMSO zero. 2,400 compounds, 5.8% hits. shares compounds with MC4R barr agon;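 active = mean activation across replicates exceeds the hit threshold derived in the earlier primary screen, cut at about 18% in these data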
A number is an active result; i = inactive; nt = no result shown. Most compounds without a hit are left out; they make up all but 3% or so of the library.

SMILES | MC4R barr agon | B2AR ag | ABHD5 PLIN5 PPI | MC4R antag cAMP | PfGluPho inh | MC4R barr ag | MOR DOR agonist
COc1ccc(CC(=O)Nc2ccc(-c3noc(-c4ccccc4OC)n3)cc2)cc1 | 16 | i | i | i | i | 24 | i
O=C(NCc1ccccc1)N1CCN(c2ccc(Cl)c(Cl)c2)CC1 | 22.2 | i | i | i | i | i | i
Cc1cc(Cl)c(S(=O)(=O)N2CCN(c3cccc(C)c3C)CC2)cc1OCC(N)=O | 14.4 | i | i | i | i | i | i
S=C1Nc2ccccc2Sc2ccc(Cl)cc21 | 23 | i | i | i | i | 10 | i
O=C(NC(c1ccccc1)c1ccc2ccccc2n1)C1CCN(CCOc2ccc(Cl)cc2Cl)CC1 (configuration not stated) | 39 | nt | i | i | nt | 18 | i
COc1ccc(-c2ccc(C#N)c(SCC(=O)NCCc3ccccc3)n2)cc1OC | 11.6 | i | i | i | i | i | i
OC(c1ccccc1)c1ncc(-c2ccc(Cl)cc2)[nH]1 (configuration not stated) | i | nt | i | i | nt | nt | nt
COc1ccc([C@@H]2[C@H]3C(=O)N(c4cccc(C(F)(F)F)c4)C(=O)[C@H]3ON2C)cc1 | i | i | i | i | i | nt | nt
O=C(O)c1cccc(Br)c1 | i | i | i | i | i | nt | nt
CC(=O)Nc1ccc(C(=O)N2CCCCC2c2cc(C(=O)N3CCOCC3)no2)cc1 (configuration not stated) | i | nt | i | i | nt | nt | nt
CC(=C\C(=O)O)/C(=C\c1cccc2ccccc12)C(=O)O | i | i | i | i | i | nt | nt
CCn1c2ccccc2c2cc(NC(=O)COC(=O)c3ccccc3F)ccc21 | 9.8 | i | i | i | i | i | i
COc1cccc(-c2cnc3c(NC(C)=O)cc(-c4ccc(C(=O)N5CCOCC5)cc4)cn23)c1 | 15 | nt | i | i | nt | 20 | i
CCC1([N+](=O)[O-])COC(c2ccc(OC)cc2)OC1 (configuration not stated) | i | i | i | i | i | nt | nt
Cc1c(-c2ccc(F)cc2)nc(N)c(C#N)c1-c1ccco1 | 15 | i | i | i | i | i | i
Cc1cc(C)c2c(N)c(C(=O)Nc3ccccc3Br)sc2n1 | 10.0 | i | i | i | i | i | i
OC(CNCc1ccccc1)Cn1ccc2ccccc21 (configuration not stated) | i | i | i | i | i | nt | nt
C[N+]1=C(/C=C/Nc2ccccc2Cl)C(C)(C)c2ccccc21 | i | i | i | i | i | nt | nt
COc1cc(-c2cc(NC=O)c3ncc(-c4cccc(C(F)(F)F)c4)n3c2)cc(OC)c1OC | 22.1 | nt | i | i | nt | 18.7 | i
CCCCN(C(=O)COc1ccc(F)cc1)c1c(N)n(CC(C)C)c(=O)[nH]c1=O | i | nt | i | i | i | nt | nt
Cc1ccc(NS(=O)(=O)c2cc(NC(=O)C(C)Oc3ccccc3)ccc2C)c(C)c1 (configuration not stated) | i | i | i | i | i | nt | nt
CC(C)(C)c1cc(C(=O)NNC(=O)c2ccc(Cl)cc2)no1 | i | i | i | i | i | nt | nt
CN(C)/C=C1/N=C(c2ccccc2)OC1=O | i | i | i | i | i | nt | nt
CCC(c1nnnn1-c1ccc2c(c1)OCCO2)N1CCN(c2ccc(F)cc2)CC1 (configuration not stated) | nt | nt | i | nt | nt | nt | nt
Cc1n[nH]c(C)c1S(=O)(=O)N(CC(=O)N1CCc2ccccc21)c1ccc(C(C)C)cc1 | 13 | i | i | i | i | i | i
CN(Cc1ccccc1)C(=O)c1ccc(Nc2nc(C(N)Cc3ccccc3)cs2)nc1 (configuration not stated) | i | nt | i | i | nt | nt | nt
O=C(C1CCCCC1)N1C[C@@H](n2cc(-c3ccc(F)cc3)nn2)[C@H](O)C[C@@H]1c1ccc(Cl)cc1 | 12 | nt | i | i | i | i | i
O=C1NC[C@@H](CCCCN2C[C@H](Cc3ccc(O)cc3)N(CC3CCCCC3)C(=O)C2=O)N(CCc2ccccc2)C1=O | nt | nt | i | nt | nt | nt | nt
O=c1[nH]c(Cn2nnc(-c3ccccc3)n2)nc2scc(-c3ccccc3)c12 | 12 | i | i | i | i | i | i

Source: PubChem (several laboratories)
